Source: ChEMBL document CHEMBL5303300, “EUbOPEN Chemogenomics Library - Multiplex” (2023)
Where “and” joins values, the source holds several entries; their conditions need not be identical. Equal entries are not always repeated.

Tested on: Fibroblast
Assay: Multiplex assay against human fibroblast
Assay type: toxicity, cell-based
Settings: number of replicates 2
In short: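 Tubulin, mitochondrial-mass and membrane-permeability phenotypes are per cents of healthy-nucleus cells. Cells were gated by CellPathfinder machine learning into Hoechst high-intensity objects or normal cells, normal cells into healthy, pyknosed or fragmented nuclei, and pyknosed cells into mitotic or apoptotic. Before that, live cells stained at seeding with Hoechst33342, BioTracker Green Microtubule Cytoskeleton Dye, MitoTracker Red and Annexin V Alexa Fluor 680 were imaged on a CQ1 microscope at 37°C and 5% CO2 after compound addition.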

[1] = 12 h, 1 µM, compound concentration 1 uM
[2] = 12 h, 10 µM, compound concentration 10 uM
[3] = 24 h, 1 µM, compound concentration 1 uM
[4] = 24 h, 10 µM, compound concentration 10 uM
[5] = 48 h, 1 µM, compound concentration 1 uM
[6] = 48 h, 10 µM, compound concentration 10 uM

Compound: OC(c1ccc(-c2ccc(CN3CCN(Cc4ccncc4)CC3)cc2)c(F)c1)(C(F)(F)F)C(F)(F)F
- Population Apoptotic (%) [1]: 54% and 23%
- Population Fragmented Nuclei (%) [1]: 5% and 6%
- Population Healthy Nuclei (%) [1]: 43% and 70%
- Population Hoechst High Intensity Objects (%) [1]: 0%
- Population Membrane Permeable-Phenotype (%) [1]: 8% and 3%
- Population Mitochondria Different-Phenotype (%) [1]: 0% and 1%
- Population Mitotic Cells (%) [1]: 45% and 76%
- Population Normal (%) [1]: 100%
- Population Pyknosed Nuclei (%) [1]: 50% and 23%
- Population Tubulin-Different-Phenotype (%) [1]: 6% and 8%
- Total Cell Count [1]: 108 and 164
- Population Apoptotic (%) [2]: 31% and 45%
- Population Fragmented Nuclei (%) [2]: 10% and 16%
- Population Healthy Nuclei (%) [2]: 70% and 63%
- Population Hoechst High Intensity Objects (%) [2]: 0%
- Population Membrane Permeable-Phenotype (%) [2]: 6% and 8%
- Population Mitochondria Different-Phenotype (%) [2]: 0% and 3%
- Population Mitotic Cells (%) [2]: 68% and 55%
- Population Normal (%) [2]: 100% and 99%
- Population Pyknosed Nuclei (%) [2]: 18% and 19%
- Population Tubulin-Different-Phenotype (%) [2]: 24% and 25%
- Total Cell Count [2]: 156 and 204
- Population Apoptotic (%) [3]: 61% and 55%
- Population Fragmented Nuclei (%) [3]: 6% and 10%
- Population Healthy Nuclei (%) [3]: 45% and 65%
- Population Hoechst High Intensity Objects (%) [3]: 0%
- Population Membrane Permeable-Phenotype (%) [3]: 12% and 7%
- Population Mitochondria Different-Phenotype (%) [3]: 2% and 3%
- Population Mitotic Cells (%) [3]: 38% and 44%
- Population Normal (%) [3]: 100%
- Population Pyknosed Nuclei (%) [3]: 47% and 23%
- Population Tubulin-Different-Phenotype (%) [3]: 16% and 15%
- Total Cell Count [3]: 109 and 151
- Population Apoptotic (%) [4]: 44% and 45%
- Population Fragmented Nuclei (%) [4]: 7% and 13%
- Population Healthy Nuclei (%) [4]: 74% and 61%
- Population Hoechst High Intensity Objects (%) [4]: 0%
- Population Membrane Permeable-Phenotype (%) [4]: 3% and 7%
- Population Mitochondria Different-Phenotype (%) [4]: 1% and 3%
- Population Mitotic Cells (%) [4]: 56% and 54%
- Population Normal (%) [4]: 99% and 100%
- Population Pyknosed Nuclei (%) [4]: 17% and 24%
- Population Tubulin-Different-Phenotype (%) [4]: 16% and 23%
- Total Cell Count [4]: 144 and 197
- Population Apoptotic (%) [5]: 74% and 80%
- Population Fragmented Nuclei (%) [5]: 16% and 17%
- Population Healthy Nuclei (%) [5]: 53% and 61%
- Population Hoechst High Intensity Objects (%) [5]: 0%
- Population Membrane Permeable-Phenotype (%) [5]: 11% and 5%
- Population Mitochondria Different-Phenotype (%) [5]: 0%
- Population Mitotic Cells (%) [5]: 25% and 19%
- Population Normal (%) [5]: 100%
- Population Pyknosed Nuclei (%) [5]: 29% and 21%
- Population Tubulin-Different-Phenotype (%) [5]: 11% and 12%
- Total Cell Count [5]: 118 and 167
- Population Apoptotic (%) [6]: 73% and 77%
- Population Fragmented Nuclei (%) [6]: 14% and 16%
- Population Healthy Nuclei (%) [6]: 73% and 71%
- Population Hoechst High Intensity Objects (%) [6]: 0%
- Population Membrane Permeable-Phenotype (%) [6]: 6% and 4%
- Population Mitochondria Different-Phenotype (%) [6]: 0% and 2%
- Population Mitotic Cells (%) [6]: 26% and 22%
- Population Normal (%) [6]: 100%
- Population Pyknosed Nuclei (%) [6]: 11% and 12%
- Population Tubulin-Different-Phenotype (%) [6]: 16% and 12%
- Total Cell Count [6]: 162 and 183

Compound: COc1ccc(NC(=O)c2ccc(-c3ccc(-c4noc(C)n4)cc3C)cc2)cc1OCCN(C)C.Cl
- Population Apoptotic (%) [1]: 34% and 50%
- Population Fragmented Nuclei (%) [1]: 23% and 26%
- Population Healthy Nuclei (%) [1]: 60% and 51%
- Population Hoechst High Intensity Objects (%) [1]: 0%
- Population Mitochondria Different-Phenotype (%) [1]: 6% and 5%
- Population Mitotic Cells (%) [1]: 65% and 50%
- Population Normal (%) [1]: 100% and 99%
- Population Pyknosed Nuclei (%) [1]: 15% and 21%
- Population Tubulin-Different-Phenotype (%) [1]: 39% and 56%
- Total Cell Count [1]: 247 and 176
- Population Fragmented Nuclei (%) [2]: 14% and 30%
- Population Healthy Nuclei (%) [2]: 29% and 48%
- Population Hoechst High Intensity Objects (%) [2]: 2% and 0%
- Population Membrane Permeable-Phenotype (%) [2]: 14% and 7%
- Population Mitochondria Different-Phenotype (%) [2]: 29% and 25%
- Population Normal (%) [2]: 97% and 100%
- Population Pyknosed Nuclei (%) [2]: 56% and 20%
- Population Tubulin-Different-Phenotype (%) [2]: 82% and 72%
- Total Cell Count [2]: 117 and 158
- Population Apoptotic (%) [3]: 46% and 65%
- Population Fragmented Nuclei (%) [3]: 32% and 19%
- Population Healthy Nuclei (%) [3]: 58% and 57%
- Population Hoechst High Intensity Objects (%) [3]: 2% and 0%
- Population Membrane Permeable-Phenotype (%) [3]: 4% and 6%
- Population Mitochondria Different-Phenotype (%) [3]: 10% and 9%
- Population Mitotic Cells (%) [3]: 53% and 34%
- Population Normal (%) [3]: 97% and 99%
- Population Pyknosed Nuclei (%) [3]: 9% and 22%
- Population Tubulin-Different-Phenotype (%) [3]: 44% and 59%
- Total Cell Count [3]: 288 and 170
- Population Apoptotic (%) [4]: 94% and 90%
- Population Fragmented Nuclei (%) [4]: 13% and 26%
- Population Healthy Nuclei (%) [4]: 16% and 10%
- Population Hoechst High Intensity Objects (%) [4]: 0%
- Population Mitochondria Different-Phenotype (%) [4]: 38% and 83%
- Population Mitotic Cells (%) [4]: 5% and 9%
- Population Normal (%) [4]: 100%
- Population Pyknosed Nuclei (%) [4]: 69% and 62%
- Population Tubulin-Different-Phenotype (%) [4]: 72% and 66%
- Total Cell Count [4]: 108 and 116
- Population Apoptotic (%) [5]: 86% and 73%
- Population Fragmented Nuclei (%) [5]: 25% and 32%
- Population Healthy Nuclei (%) [5]: 62% and 60%
- Population Hoechst High Intensity Objects (%) [5]: 0% and 1%
- Population Membrane Permeable-Phenotype (%) [5]: 6% and 1%
- Population Mitochondria Different-Phenotype (%) [5]: 6% and 5%
- Population Mitotic Cells (%) [5]: 13% and 26%
- Population Normal (%) [5]: 100% and 98%
- Population Pyknosed Nuclei (%) [5]: 12% and 6%
- Population Tubulin-Different-Phenotype (%) [5]: 36% and 23%
- Total Cell Count [5]: 191 and 281
- Population Apoptotic (%) [6]: 95% and 96%
- Population Fragmented Nuclei (%) [6]: 20% and 25%
- Population Healthy Nuclei (%) [6]: 15% and 7%
- Population Hoechst High Intensity Objects (%) [6]: 0%
- Population Mitochondria Different-Phenotype (%) [6]: 18% and 25%
- Population Mitotic Cells (%) [6]: 4%
- Population Normal (%) [6]: 100%
- Population Pyknosed Nuclei (%) [6]: 63% and 66%
- Population Tubulin-Different-Phenotype (%) [6]: 81% and 87%
- Total Cell Count [6]: 102 and 112

Compound: CN(C)CCN(Cc1ccc(-c2ccc(CNCCc3ccccc3)cc2)cc1)C(=O)CCC1CCCC1.Cl.Cl
- Population Apoptotic (%) [1]: 25% and 30%
- Population Fragmented Nuclei (%) [1]: 20% and 26%
- Population Healthy Nuclei (%) [1]: 56% and 57%
- Population Hoechst High Intensity Objects (%) [1]: 0%
- Population Membrane Permeable-Phenotype (%) [1]: 3% and 4%
- Population Mitochondria Different-Phenotype (%) [1]: 11% and 14%
- Population Mitotic Cells (%) [1]: 74% and 69%
- Population Normal (%) [1]: 100% and 99%
- Population Pyknosed Nuclei (%) [1]: 22% and 16%
- Population Tubulin-Different-Phenotype (%) [1]: 68% and 55%
- Total Cell Count [1]: 254 and 325
- Population Apoptotic (%) [2]: 84% and 86%
- Population Fragmented Nuclei (%) [2]: 4% and 8%
- Population Healthy Nuclei (%) [2]: 3% and 1%
- Population Hoechst High Intensity Objects (%) [2]: 2% and 0%
- Population Mitotic Cells (%) [2]: 15% and 13%
- Population Normal (%) [2]: 97% and 99%
- Population Pyknosed Nuclei (%) [2]: 92% and 90%
- Population Tubulin-Different-Phenotype (%) [2]: 50% and 100%
- Total Cell Count [2]: 199 and 160
- Population Apoptotic (%) [3]: 55% and 66%
- Population Fragmented Nuclei (%) [3]: 13% and 19%
- Population Healthy Nuclei (%) [3]: 67% and 68%
- Population Hoechst High Intensity Objects (%) [3]: 0%
- Population Membrane Permeable-Phenotype (%) [3]: 3% and 1%
- Population Mitochondria Different-Phenotype (%) [3]: 23% and 29%
- Population Mitotic Cells (%) [3]: 44% and 33%
- Population Normal (%) [3]: 99%
- Population Pyknosed Nuclei (%) [3]: 18% and 11%
- Population Tubulin-Different-Phenotype (%) [3]: 72% and 60%
- Total Cell Count [3]: 239 and 294
- Population Apoptotic (%) [4]: 87% and 90%
- Population Fragmented Nuclei (%) [4]: 6% and 12%
- Population Healthy Nuclei (%) [4]: 1%
- Population Hoechst High Intensity Objects (%) [4]: 1%
- Population Membrane Permeable-Phenotype (%) [4]: 33%
- Population Mitotic Cells (%) [4]: 12% and 9%
- Population Normal (%) [4]: 98%
- Population Pyknosed Nuclei (%) [4]: 92% and 85%
- Total Cell Count [4]: 199 and 156
- Population Apoptotic (%) [5]: 86% and 65%
- Population Fragmented Nuclei (%) [5]: 19% and 27%
- Population Healthy Nuclei (%) [5]: 74% and 66%
- Population Hoechst High Intensity Objects (%) [5]: 0%
- Population Membrane Permeable-Phenotype (%) [5]: 1%
- Population Mitochondria Different-Phenotype (%) [5]: 9% and 11%
- Population Mitotic Cells (%) [5]: 13% and 35%
- Population Normal (%) [5]: 100%
- Population Pyknosed Nuclei (%) [5]: 5% and 6%
- Population Tubulin-Different-Phenotype (%) [5]: 41% and 38%
- Total Cell Count [5]: 255 and 321
- Population Apoptotic (%) [6]: 83% and 93%
- Population Fragmented Nuclei (%) [6]: 12% and 22%
- Population Healthy Nuclei (%) [6]: 6% and 13%
- Population Hoechst High Intensity Objects (%) [6]: 0%
- Population Membrane Permeable-Phenotype (%) [6]: 8% and 14%
- Population Mitochondria Different-Phenotype (%) [6]: 41% and 19%
- Population Mitotic Cells (%) [6]: 16% and 7%
- Population Normal (%) [6]: 100%
- Population Pyknosed Nuclei (%) [6]: 81% and 63%
- Population Tubulin-Different-Phenotype (%) [6]: 50% and 76%
- Total Cell Count [6]: 200 and 157
